# Measurements pooled from the literature.
Compound,target or system,assay,system,conditions,quantity,value
C[C@H]1CNCCN1c1nccc(-c2onc3c2CCC[C@@]32CCCc3sc(N)c(C#N)c32)n1,BaF3,cell growth or viability,,72 h,EC50,0.374 µM
CCOC(=O)C1=C(CN2CCC(C(=O)Nc3cccc(B(O)O)c3)C2)NC(c2nccs2)=NC1c1ccc(F)cc1Br (stereo not drawn),Hepatitis B virus,"viral replication, inhibitor, qPCR",HepDES19,72 h,EC50,0.9 µM
COc1cc(N=C2C(=O)N(Cc3ccccc3)c3ccccc32)cc(OC)c1,L02,"cell growth or viability, MTT",,48 h,IC50,> 100 µM
C[C@H](Oc1nccc(-c2noc([C@@]3(C)CCCc4sc(N)c(C#N)c43)n2)n1)[C@@H]1CCCN1C,BaF3,cell growth or viability,,72 h,EC50,0.317 µM
CCOC(=O)C1=C(CN2CCN(Cc3ccc(B4OC(C)(C)C(C)(C)O4)cc3)CC2)NC(c2nccs2)=NC1c1ccc(F)cc1Br (stereo not drawn),Hepatitis B virus,"viral replication, inhibitor, qPCR",HepDES19,72 h,EC50,1.2 µM
O=C1C(=Nc2ccccc2I)c2ccccc2N1Cc1ccc(Br)cc1,L02,"cell growth or viability, MTT",,48 h,IC50,35.2 µM
Fc1ccc(C=NNC(=S)Nc2cccnc2)cc1,Leishmania tropica,"parasite growth, MTT",,"72 h, promastigote",IC50,314 µM
O=C1C(=Nc2cccc(Cl)c2)c2ccccc2N1Cc1ccc([N+](=O)[O-])cc1,L02,"cell growth or viability, MTT",,48 h,IC50,22.7 µM
Nc1nn2c(-c3ccc(Cl)cc3Cl)cc(-c3ccc(OCc4ccccc4)cc3)nc2c1N=Nc1ccc(F)cc1,Saccharomyces cerevisiae,"microbial killing, broth dilution",ATCC9763,,MFC,62.5 µg/mL
Cc1nc(NC(=O)N2CCC[C@H]2C(N)=O)sc1-c1ccnc(C(C)(C)C(F)(F)F)c1,MFM-223,"cell growth or viability, ATP luminescence",,5 days,EC50,8.5 µM
CCOC(=O)C1=C(CN2CCC[C@H]2C(=O)Nc2cccc(B(O)O)c2)NC(c2nccs2)=N[C@H]1c1ccc(F)cc1Br,Hepatitis B virus,"viral replication, inhibitor, qPCR",HepDES19,72 h,EC50,1.9 µM
CNC(=S)NN=Cc1ccc(O)c(OC)c1,Leishmania tropica,"parasite growth, MTT",,"72 h, promastigote",IC50,200 µM
O=C1Nc2ccccc2C1=Nc1ccccc1I,L02,"cell growth or viability, MTT",,48 h,IC50,77.5 µM
Cc1nc(Nc2ncc(C(=O)Nc3c(C)cccc3Cl)s2)cc(N2CC[C@H](O)C2)n1,NALM-6,"cell growth or viability, ATP luminescence",,"10 µM, 72 h",inhibition,68%
O=C1Nc2ccccc2C1=Nc1cccc(Cl)c1,L02,"cell growth or viability, MTT",,48 h,IC50,16 µM
CNC(=S)NN=Cc1ccc(F)cc1,Leishmania tropica,"parasite growth, MTT",,"72 h, promastigote",IC50,441 µM
Cc1ccc(CN2C(=O)C(=Nc3cccc(Cl)c3)c3ccccc32)cc1,L02,"cell growth or viability, MTT",,48 h,IC50,4.76 µM
CCOC(=O)C1=C(CN2CCC[C@H]2C(=O)Nc2ccc(B(O)O)cc2)NC(c2nccs2)=N[C@H]1c1ccc(F)cc1Br,Hepatitis B virus,"viral replication, inhibitor, qPCR",HepDES19,72 h,EC50,1 µM
